This passage reports ED50 and LD50 results from ChEMBL document CHEMBL1121825, “A potent, new, sedative--hypnotic agent: 5,7-dihydro-5,5,7,7-tetramethyl-3-(3-nitrophenyl)furo[3,4-e]-as-triazine 4-oxide” (J Med Chem, 1981).

The subject of data set [1] is Mus musculus. The data set can be described thus: Ability to reinduce anesthesia in mice as a measure of in vivo sedative-hypnotic activity. Format: functional. The gist of the method: (§1)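 Male Royal Hart mice (20–25 g) were anesthetized with hexobarbital 70.0 mg/kg iv. While they were regaining the righting reflex, compound was given ip. Reinduction was scored as loss of righting reflex for 10 min. ED50 (mg/kg) is the dose reinducing anesthesia in 50% of mice, estimated by probit analysis (Miller–Tainter).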

For data set [2], the system named is Mus musculus. The data set can be described thus: Tested for ability to reinduce anesthesia in mice when administered intraperitoneally as a measure of in vivo sedative-hypnotic activity; D represents Toxic. Format: functional, organism-based. In short, it runs like this: as §1
For data set [3], the system named is Mus musculus. The data set can be described thus: Compound was tested for mortality in mice when administered intraperitoneally. Format: functional. The note with it: ip. In short, it runs like this: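 Male Royal Hart mice (20–25 g), groups of five, dosed ip 1 h before SaH 41-178 (50.0 mg/kg ip) to evoke seizures. ED50 is the dose preventing death in 50% of animals, estimated by probit analysis. At least 20 animals per drug.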

The subject of data set [4] is Mus musculus. Briefly: Compound was tested for mortality in mice when administered perorally. Format: functional. The note with it: po. In short, it runs like this:
(§2)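 Groups of five male Royal Hart mice (20–25 g) received test drug ip or orally 1 h before seizure induction with SaH 41-178 (50.0 mg/kg ip). ED50 is the dose preventing tonic convulsions or death in 50% of animals, by probit analysis.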

Data set [5] relates to Mus musculus. Briefly: Ataxia effect in mice was tested when the compound was administered perorally. Format: functional. Particulars: po. The gist of the method:
(§3)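 Male Royal Hart mice (20–25 g) were dosed orally and scored in a modified Irwin behavioural observation screen. ED50 values (mg/kg) were estimated by probit analysis after Miller and Tainter, with at least 20 animals per drug. Values were reported as ED50 ± SE, or as the evaluation at the highest nontoxic dose used.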

For data set [6], the system named is Mus musculus. The data set can be described thus: Ataxia effect in mice was tested when the compound was administered intraperitoneally. The data set is classed as functional. The note with it: ip. In short, it runs like this: (§4)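 Modified Irwin observational screen in male Royal Hart mice (20–25 g). ED50 (mg/kg) by probit analysis; at least 20 animals per drug.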

For data set [7], the system named is Mus musculus. Briefly: Compound was tested for reinduction of anesthesia in mice when administered intraperitoneally. Format: functional. The note with it: ip. In short, it runs like this: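 Male Royal Hart mice (20–25 g) anaesthetised with hexobarbital (70.0 mg/kg iv) were given drug ip as they regained the righting reflex (modified Winter method). ED50 is the dose producing loss of righting reflex for 10 min in 50% of mice, by probit analysis.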

Data set [8] has as its system Mus musculus. Briefly: Compound was tested for rotarod motor coordination in mice when administered intraperitoneally. Format: functional. The note with it: ip. The gist of the method:
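Male Royal Hart mice (20–25 g), groups of five, were trained to ride a corrugated-paper-covered rod turning at 15 rpm for 60–90 s. They were retested 30 and 60 min after ip drug or saline. Percent change in rotarod time was taken against controls. ED50 is the dose cutting rotarod time by 50%, estimated by probit analysis. At least 20 animals per drug.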

For data set [9], the system named is Mus musculus. The data set can be described thus: Compound was tested for rotarod motor coordination in mice when administered perorally. Format: functional. Particulars: po. In short, it runs like this:
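Modified Dunham–Miya rotarod test. Groups of five male Royal Hart mice (20–25 g) were trained on a 15 rpm corrugated rod for 60–90 s, then retested 30 and 60 min after drug or saline (ip or oral). Percent change in riding time versus controls; ED50 is the dose giving a 50% decrease, by probit analysis.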
For orientation: Falling from the rotarod earlier than controls is read as motor impairment.

The subject of data set [10] is Mus musculus. Briefly: Docility effect in mice was tested when the compound was administered ip. Format: functional. In short, it runs like this: as §4
The subject of data set [11] is Mus musculus. Briefly: Docility effect in mice was tested when the compound was administered perorally. The data set is classed as functional. The note with it: po. The gist of the method:
(§5)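 Oral dosing of male Royal Hart mice (20–25 g), scored by a modified Irwin behavioural screen. ED50 (mg/kg) estimated by probit analysis; at least 20 animals per drug.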

Data set [12] concerns Mus musculus. Briefly: Compound was tested for tonic convulsions when administered intraperitoneally. The data set is classed as functional. The note with it: ip. In short, it runs like this:
as §2

In data set [13] the test system is Mus musculus. The data set can be described thus: Righting reflex effect in mice was tested when the compound was administered intraperitoneally. The data set is classed as functional. The note with it: ip. In short, it runs like this:
as §4

Data set [14] relates to Mus musculus. The data set can be described thus: Righting reflex effect in mice was tested when the compound was administered perorally. Format: functional. The note with it: po. In short, it runs like this: as §3
The subject of data set [15] is Mus musculus. Briefly: Hypomotility effect in mice was tested when the compound was administered intraperitoneally. The data set is classed as functional. Particulars: ip. The gist of the method:
as §4

The test system of data set [16] is Mus musculus. The data set can be described thus: Hypomotility effect in mice was tested when the compound was administered perorally. Format: functional. Particulars: po. In short, it runs like this: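 Modified Irwin behavioral observation in male Royal Hart mice (20–25 g), observed for 2 h after dosing. ED50 (mg/kg) estimated by probit analysis per Miller and Tainter. At least 20 animals per drug.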

In data set [17] the test system is Mus musculus. The data set can be described thus: Prehensile effect in mice was tested when the compound was administered intraperitoneally. The data set is classed as functional. Particulars: ip. In short, it runs like this:
as §4

Data set [18] relates to Mus musculus. The data set can be described thus: Prehensile effect in mice was tested when the compound was administered perorally. Format: functional. Particulars: po. In short, it runs like this: as §5
A short description of data set [19]: Acute toxicity in mice after 2 hours when administered intraperitoneally. The data set is classed as organism-based. The note with it: mouse, in vivo, ip. In short, it runs like this: (§6)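 Male Royal Hart mice (20–25 g) dosed intraperitoneally or orally; deaths scored at 2 h and 72 h. LD50 (mg/kg) estimated by probit analysis (Miller–Tainter), with at least 20 animals per drug.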

Data set [20] can be described thus: Acute toxicity in mice after 2 hours when administered perorally. Format: organism-based. The note with it: mouse, in vivo, po. The gist of the method:
as §6

Data set [21] is described as follows: Acute toxicity in mice after 72 hours when administered intraperitoneally. The data set is classed as organism-based. Particulars: mouse, in vivo, ip. The gist of the method: as §6
A short description of data set [22]: Acute toxicity in mice after 72 hours when administered perorally. Particulars: mouse, in vivo, po. The data set is classed as organism-based. In short, it runs like this:
as §6

Data set [23] has as its system Rattus norvegicus. Briefly: Hypomotility effect in rats was tested when the compound was administered perorally. The data set is classed as functional. Particulars: po. In short, it runs like this:
(§7)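 Modified Irwin behavioural observation in male Wistar rats (130–160 g). ED50 (mg/kg) obtained by probit analysis; minimum 20 animals per drug.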

Data set [24] concerns Rattus norvegicus. Briefly: Ataxia effect in rats was tested when the compound was administered perorally. The data set is classed as functional. The note with it: po. In short, it runs like this: as §7
Data set [25] has as its system Rattus norvegicus. The data set can be described thus: Righting reflex effect in rats was tested when the compound was administered perorally. The data set is classed as functional. Particulars: po. The gist of the method:
as §7

The nature of data set [26]: Acute toxicity in rats after 2 hours when administered perorally. Format: organism-based. Particulars: rat, in vivo, po. The gist of the method: (§8)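 Male Wistar rats (130–160 g) dosed orally; lethality read at 2 h and 72 h. LD50 (mg/kg) derived by probit analysis (Miller–Tainter), using a minimum of 20 animals per drug.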
Data set [27] deals with Mus musculus. Briefly: Compound was tested for tonic convulsions when administered perorally. The note with it: po. The data set is classed as functional. In short, it runs like this: as §2
A short description of data set [28]: Acute toxicity in rats after 72 hours when administered perorally. Format: organism-based. Particulars: rat, in vivo, po. The gist of the method: as §8

The ED50 is the dose that gives a 50% effect, or the effect in half of the subjects. `Cc1ccc(-c2nnc3c([n+]2[O-])C(C)(C)OC3(C)C)cc1C`: the ED50 in the data set on Mus musculus [1] amounted to 133 mg/kg.
As to `CC1(C)CSCC(C)(C)c2nc(-c3ccccn3)nnc21`, in the data set with Mus musculus [2], the ED50 entry is “Toxic”.
One may read the LD50 as the dose expected to kill half of the subjects tested. `Cc1ccccc1-n1c(C)nc2ccccc2c1=O` [METHAQUALONE]: the ED50 came to 25 mg/kg in the data set with Mus musculus [3]; 45 mg/kg with Mus musculus [4]; 23 mg/kg in the data set with Mus musculus [5]; 29 mg/kg in the data set on Mus musculus [6]; 19 mg/kg in the data set with Mus musculus [7]; 25 mg/kg with Mus musculus [8]. The ED50 in the data set on Mus musculus [9] was 36 mg/kg; in the data set on Mus musculus [10], 31 mg/kg; with Mus musculus [11], 20 mg/kg; in the data set with Mus musculus [1] it was 20 mg/kg; in the data set on Mus musculus [12], 25 mg/kg; in the data set with Mus musculus [13] it was 34 mg/kg. Moreover, the ED50 turned out to be 23 mg/kg in the data set with Mus musculus [14]; 34 mg/kg in the data set with Mus musculus [15]; 25 mg/kg in the data set on Mus musculus [16]; 37 mg/kg in the data set with Mus musculus [17]; 30 mg/kg with Mus musculus [18]; 44 mg/kg in the data set with Rattus norvegicus [23]. Besides, the ED50 is 23 mg/kg with Rattus norvegicus [24], 52 mg/kg in the data set on Rattus norvegicus [25] and 39 mg/kg in the data set on Mus musculus [27]. In addition, the LD50 at 2 h is 565 mg/kg in data set [19], > 400 mg/kg in data set [20] and > 800 mg/kg in [26]. Besides, the results for the LD50 at 72 h in data set [21], in [22] and in data set [28] were 470 mg/kg, > 400 mg/kg and 185 mg/kg, respectively.
In the case of `CCCc1nnc(-c2ccccn2)nc1C`, the ED50 result in the data set with Mus musculus [2] is “Toxic”.
With `CC1(C)Cc2nnc(-c3cccc([N+](=O)[O-])c3)[n+]([O-])c2C(C)(C)O1`, it took a dose of 500 mg/kg to reach the 50% effect level in the data set on Mus musculus [1] (ED50).
Consider `Cc1cccc(-c2nnc3c([n+]2[O-])C(C)(C)OC3(C)C)c1`, for which the ED50 in the data set with Mus musculus [1] stood at 150 mg/kg.
As for `CC1(C)NC(C)(C)c2c1nnc(-c1ccccc1)[n+]2[O-]`, in the data set with Mus musculus [1], the ED50 turned out to be 1000 mg/kg.
Still for that read-out and setting: then `CC1(C)OC(C)(C)c2nc(-c3ccc(Cl)cn3)nnc21`, with 66.7 mg/kg; and `CC1(C)OC(C)(C)c2nc(-c3cccc[n+]3[O-])nnc21`, with 138 mg/kg; and `CC1(C)OC(C)(C)c2nc(-c3cccnc3)nnc21`, with 28.1 mg/kg.
